INS-1E rescue = protection of INS-1E cells from cytokine death, primary screen, ATP luminescence, single point. AID 488910, 2010. 20,000 tested, 0.1% active. INS-1E cytokine-induced death, 48 h; normalised: neutral wells 0, positive control 100. protection from cytokine-induced ATP loss, % at 10 µM;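 active = mean replicate protection from cytokine-induced ATP loss at least 50% and at least 75% of replicates each reaching 50%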
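assay system = INS-1E rat insulinoma cells | amount = 8000 cells per well | medium = phenol-red-free RPMI with 5% fetal bovine serum | doses = one compound concentration, pin transfer | timing = 48 h cytokine plus compound treatment, 10 min reagent incubation | also added = IL-1β, TNF-α and IFN-γ cytokine mix | signal = CellTiter-Glo luminescence measuring cellular ATP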
T cruzi HTS = inhibitors of intracellular Trypanosoma cruzi, primary screen, cell-based, plate reader, single point, set 2; activity score (inhibition), % at 5.01 µM; intracellular Trypanosoma cruzi in host cells; 22,000 tested, 4.9% active; AID 651903, 2012; in the data active = activity score above about 55%;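 also: parasites and compound incubated about four days before reading; 0% = median of neutral control wells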
YB-1 expr inh = inhibitors of YB-1 gene expression, primary screen, cell-based, fluorescence | delta delta Cp (YB-1 minus CDIP) (test concentration not listed) | 30,000 tested, 0.37% active | U2OS, qRT-PCR YB-1 vs CDIP delta delta Cp, 16 h; hits give high values; zero = DMSO, each unit about twofold | AID 434959, 2010;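 active = delta delta Cp rounded down to an integer at or above 3, about 3 SD of DMSO wells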;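 also: higher means less YB-1 transcript or more CDIP transcript relative to DMSO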
The depositor's hits bear a star; . = not tested or not shown. Many of the other results were omitted from the sample, so hits are more common in it than they were.

SMILES | INS-1E rescue | T cruzi HTS | YB-1 expr inh
COc1ccc(CCNC(=S)NC2CC2)cc1OC | . | . | -0.25
Cc1cccc(N=Cc2c(O)n(-c3ccccc3)c(=O)c3ccccc23)c1 | . | . | -0.028
CCCN1CC=C2C(C#N)(C#N)C(N)=C(C#N)C(c3ccc(OCC(N)=O)cc3)C2(C)C1 (stereo unspecified) | . | . | -0.51
O=C1CC2(CCCC2)C(=O)N1c1cc(C(F)(F)F)cc(C(F)(F)F)c1 | . | . | 0.13
Cc1noc(C)c1S(=O)(=O)Nc1ccc2c(c1)C(=O)N([C@H](C)CO)C[C@H](C)[C@H](CN(C)Cc1ccc(C(=O)Nc3ccccc3N)cc1)O2 | 13 | 79* | -0.16
C[C@H]1CN([C@@H](C)CO)C(=O)Cc2cc(NS(=O)(=O)c3ccccc3)ccc2O[C@@H]1CN(C)Cc1ccc(Cl)c(Cl)c1 | -9 | 65* | 0.042
c1ccc(CN2CCN(Cc3ccccc3)C2c2ccco2)cc1 | . | . | -0.024
Cc1ccc(S(=O)(=O)Nc2ccc3c(c2)C(=O)N([C@H](C)CO)C[C@H](C)[C@H](CN(C)C(=O)CCCN(C)C)OCCCC[C@@H](C)O3)cc1 | 2 | -12 | -0.36
COc1ccc(CNCc2cccc(OC)c2)cc1 | . | . | -0.23
C[C@H](CO)N1C[C@H](C)[C@H](CN(C)Cc2ccc(Cl)c(Cl)c2)Oc2ccc(NS(=O)(=O)c3ccc(Cl)cc3)cc2CC1=O | -30 | 45 | 0.45
O=C1O[C@H](c2ccccc2)[C@H](c2ccccc2)N2[C@H]1[C@@H](C(=O)NC[C@H](O)c1ccccc1)[C@]1(C(=O)Nc3ccc(C#CC4=CCCCC4)cc31)[C@H]2c1ccccc1OCCO | . | . | -0.51
C[C@H](CO)N1C[C@H](C)[C@H](CN(C)Cc2ccc3c(c2)OCO3)Oc2ncc(-c3cccc(C(F)(F)F)c3)cc2C1=O | -13 | 62* | 0.31
C/C(=C/CCC(CO)C1CCC2(C)C3CCC4C(C)(C)C(OC5OC(CO)C(O)C(O)C5O)CCC45CC35CCC12C)COC1OC(COC2OC(CO)C(O)C(O)C2O)C(O)C(O)C1O (stereo unspecified) | . | . | 5.8*
COc1ccc(CN(C)C[C@H]2Oc3ccc(NS(=O)(=O)c4ccc(C)cc4)cc3CC(=O)N([C@@H](C)CO)C[C@@H]2C)cc1 | 1 | 56* | -0.12
CC1C(c2ccccc2)O/C(=N\S(=O)(=O)c2ccc(Cl)cc2)N1C (stereo unspecified) | . | . | 0.55
CN1C(=O)C(c2c[nH]c3ccccc23)=C(c2c[nH]c3ccccc23)C1=O | . | . | 2.2
Oc1ccc(C=Nc2ccccc2)cc1 | . | . | -0.17
C[C@H]1CN([C@@H](C)CO)C(=O)c2cc(NC(=O)Nc3ccc(C(F)(F)F)cc3)ccc2O[C@@H]1CN(C)Cc1ccc(C(F)(F)F)cc1 | . | 72* | 0.17
COc1ccc(S(=O)(=O)Nc2ccc3c(c2)CC(=O)N([C@H](C)CO)C[C@@H](C)[C@@H](CN(C)Cc2ccc(Oc4ccccc4)cc2)O3)cc1 | -29 | 70* | -0.093
C[C@@H]1CN([C@H](C)CO)C(=O)c2cccc(NS(=O)(=O)c3ccc(F)cc3)c2O[C@@H]1CN(C)Cc1ccc(C(=O)Nc2ccccc2N)cc1 | 27 | 60* | 0.06
O=C1/C(=C\c2c[nH]c3ccccc23)C(c2ccccc2)Oc2ccccc21 (stereo unspecified) | . | . | -0.1
C[C@@H]1CN([C@H](C)CO)C(=O)c2cc(NC(=O)Nc3ccc(C(F)(F)F)cc3)ccc2O[C@@H]1CN(C)Cc1ccccc1 | -31 | 14 | -0.38
COc1ccc(S(=O)(=O)Nc2ccc3c(c2)CC(=O)N([C@@H](C)CO)C[C@H](C)[C@H](CN(C)Cc2ccccc2)O3)cc1 | 2 | 43 | 0.34
C[C@@H]1CCCCO[C@H](CN(C)Cc2ccc3c(c2)OCO3)[C@@H](C)CN([C@H](C)CO)C(=O)c2cc(NC(=O)Nc3ccc4c(c3)OCO4)ccc2O1 | 6 | 1 | 0.24
C[C@H](CO)N1C[C@H](C)[C@H](CN(C)Cc2ccc(C(F)(F)F)cc2)Oc2ccc(NS(=O)(=O)c3ccccc3)cc2CC1=O | 2 | 6 | -0.22
SMILES | INS-1E rescue | T cruzi HTS | YB-1 expr inh
C[C@@H]1CCCCO[C@H](CN(C)C(=O)Nc2ccc(C(F)(F)F)cc2)[C@@H](C)CN([C@H](C)CO)C(=O)c2cc(NC(=O)Nc3ccc4c(c3)OCO4)ccc2O1 | -22 | 59* | 0.12
O=C1N=c2ccccc2=N/C1=N\C(=S)Nc1ccccc1 | . | . | -0.25
Cc1c(S(=O)(=O)c2ccc(Cl)cc2)csc1C(=O)N(c1ccccc1)S(C)=O (stereo unspecified) | . | . | 0.085
C=C1CCC(O)/C(C)=C\CC(C(C)C)C(OC2OC(COC(C)=O)C(O)C(O)C2O)C1 (stereo unspecified) | . | . | 1.3
C[C@H](CO)N1C[C@H](C)[C@@H](CN(C)Cc2ccc(Cl)c(Cl)c2)Oc2c(NC(=O)c3ccncc3)cccc2C1=O | -14 | 78* | 0.12
C[C@H](CO)N1C[C@H](C)[C@H](CN(C)Cc2ccc(Oc3ccccc3)cc2)Oc2ccc(NS(=O)(=O)c3ccc(F)cc3)cc2CC1=O | -12 | 35 | -0.092
Cc1ccc(S(=O)(=O)N(C)C[C@H]2Oc3ccc(NC(=O)Nc4ccc(C(F)(F)F)cc4)cc3CC(=O)N([C@@H](C)CO)C[C@H]2C)cc1 | -36 | 58* | 0.4
Cc1ccc(NC(=O)c2ccc3c(c2)CCO3)cc1 | . | . | -0.0086
O=C(Nc1nc(-c2ccccc2)nc2c1C(=O)CCC2)c1ccccc1 | . | . | -0.31
C[C@H](CO)N1C[C@H](C)[C@H](CN(C)Cc2ccc(Oc3ccccc3)cc2)Oc2c(NC(=O)Nc3ccc(F)cc3)cccc2C1=O | -9 | -13 | -0.48
Nc1c(C(=O)c2ccc(Cl)cc2)oc2nc(-c3ccco3)cc(-c3cccs3)c12 | . | . | -0.39
O=C(NCc1ccccc1)C(c1ccco1)N(Cc1ccc(Br)cc1)C(=O)Cc1ccccc1 (stereo unspecified) | . | . | 0.25
COc1ccc(C)cc1NC(=O)C(=S)NCc1ccco1 | . | . | -0.33
CC(C)(C)NC(=O)CSc1ccc(Cl)cc1 | . | . | 0.077
O=C(NO)c1cccc(C(=O)N/N=C/c2cccc(O)c2O)c1 | -27 | 1 | -0.44
C[C@@H]1CCCCO[C@H](CN(C)C(=O)Nc2cccc3ccccc23)[C@@H](C)CN([C@H](C)CO)C(=O)c2cc(NS(=O)(=O)c3ccc(Cl)cc3)ccc2O1 | -2 | 66* | 15*
C[C@@H]1CN([C@@H](C)CO)C(=O)c2cc(NC(=O)Nc3ccc4c(c3)OCO4)ccc2O[C@@H]1CN(C)Cc1ccc(C(=O)Nc2ccccc2N)cc1 | 4 | 46 | -0.23
C[C@@H]1CN([C@H](C)CO)C(=O)Cc2cc(NS(=O)(=O)c3ccccc3)ccc2O[C@H]1CN(C)S(=O)(=O)c1ccccc1 | 1 | 11 | 5.1*
COc1ccc(S(=O)(=O)Nc2ccc3c(c2)CC(=O)N([C@H](C)CO)C[C@H](C)[C@H](CN(C)Cc2ccc(Cl)c(Cl)c2)O3)cc1 | 0 | 40 | 0.023
COc1ccc(CN(C)C[C@@H]2Oc3c(NC(=O)Nc4ccccc4)cccc3C(=O)N([C@@H](C)CO)C[C@H]2C)cc1 | -6 | 32 | 0.33

Bioassay records: PubChem BioAssay, Broad Institute
